The nature of assay [1]: reduced viability of SK-BR-3 breast cancer cells – cell-based, 24 h, human, pilot screen (AID 572;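 active = viability at or below 10% of carrier control in both of two separate runs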;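 also: compound exposure lasted between 18 and 24 h rather than exactly 24 h; 100% = carrier-treated control wells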). As to conditions: SK-BR-3 viability, CellTiter-Glo luminescence, at 10 µM, stronger effect = lower value. On the technique in general: In ATP-based viability assays light output follows the ATP content of the culture.
Assay [2] is described as follows: HUVEC growth inhibition – cell-based, human, primary screen (AID 575;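 active = viability at or below 30% in both replicate assays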;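 also: 100% = median of untreated cell wells with 0.1% DMSO on each plate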). As to conditions: HUVEC proliferation, CellTiter-Glo luminescence, 72 h; at 10 µM; stronger effect = lower value. The essentials: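 System – primary HUVEC, no more than 12 passages · Medium – Low-serum (2% FBS) EBM, supplemented · Times – 72 h exposure, 37 °C, 5% CO2, 30 min RT equilibration · Measured by – luminescent ATP assay · Read-out – % viability relative to median vehicle-well signal on each plate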

Assay [3] can be described thus: H69AR cell proliferation blockers – human, duplicate replicates, primary screen (AID 580;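 active = viability at or under a set limit in both replicates, limit being median viability minus 3 SD, cut at about 48% in these data, passing the limit was not always enough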;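 also: 100% = mean luminescence of untreated wells and 0% = no signal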). As to conditions: H69AR lung tumor cells viability, ATP luminescence, 72 h; at 10 µM; stronger effect = lower value.
The nature of assay [4]: MRP1 drug-resistance reversers in H69AR cells – cell-based, doxorubicin co-treatment, pilot screen (AID 601). As to conditions: CellTiter-Glo, 72 h, at 10 µM; for differential viability (reversal): stronger effect = higher value.
The nature of assay [5]: yeast transport mutant growth inhibition pilot in 384-well plates, post-Golgi transport modulator project (AID 636; in the data active = inhibition above about 31%). As to conditions: absorbance 615 nm, about 18 h, stronger effect = higher value.
A short description of assay [6]: growth suppression of yeast trafficking mutant, preliminary HTS, modulators of trafficking downstream of Golgi apparatus project, 1536-format plate, OD 615 nm (AID 637; in the data active = inhibition above about 30%). As to conditions: yeast transport mutant growth, absorbance 615 nm, 18 h; stronger effect = higher value.
Where [7] appears, read: H69AR cells + 2 uM doxorubicin, measured here: viability with 2 uM doxorubicin, stronger effect = lower value.
Where [8] appears, read: H69AR cells, compound alone cytotoxicity.

The source made the active and inactive calls.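 The calls were made as follows, unless noted: active = viability loss from added drug above about 55%, and viability with drug at most 40%, in both replicates (limit read from the data, passing the limit was not always enough); inconclusive = both conditions met in only one replicate; inactive = neither replicate meets both conditions.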

These results are taken from PubChem BioAssay.

In general, viability refers to a read-out of living cells in per cent, often relative to untreated cells. The inhibition is the change of the read-out against control, counted positive when it falls.

As for `COc1ccc(CNc2nc3nc(C)c(Cl)c(C)n3n2)cc1OC`, the viability is 97% (inactive) in assay [1]; 104% (inactive) in assay [2]; 92.6% (inactive) in assay [3]; 89.4% in assay [4] (setting [7]); 92.6% in assay [4] (setting [8]). In addition, the differential viability (reversal) in assay [4] (H69AR cells + 2 uM doxorubicin) is 3.22% (inactive). Also, the inhibition was -6.35% (inactive) in assay [5] and -6.73% (inactive) in assay [6].
Turning to `CCCNC(=O)N1CCN(S(=O)(=O)c2ccc(C)c(C)c2)CC1`, the viability in assay [1] is 85% (inactive); in assay [2], 112% (inactive); in assay [3] it was 95% (inactive); in assay [4] (setting [7]), 95.7%; in assay [4] (setting [8]), 95%. Moreover, the differential viability (reversal) in assay [4] (H69AR cells + 2 uM doxorubicin) was -0.65% (inactive). The inhibition in assay [5] is 3.42% (inactive); in assay [6] it was 0% (inactive).
For the compound `Cc1ccc(Cn2nnc(C(=O)Nc3cccc(C)c3C)c2N)cc1`, the viability is 97% (inactive) in assay [1]; 63.1% (inactive) in assay [2]; 86.2% (inactive) in assay [3]; 94.1% in assay [4] (setting [7]); 86.2% in assay [4] (setting [8]). The differential viability (reversal) in assay [4] (H69AR cells + 2 uM doxorubicin) is -7.94% (inactive). Moreover, the results for the inhibition in assay [5] and in assay [6] were -6.1% (inactive) and -2.3% (inactive), respectively.
Turning to `COc1ccc(-c2cc3ccc(OCc4nn[nH]n4)cc3oc2=O)cc1`, the viability is 104% (inactive) in assay [1]; 99.2% (inactive) in assay [2]; 102% (inactive) in assay [3]; 87.5% in assay [4] (setting [7]); 102% in assay [4] (setting [8]). For the same compound, in assay [4] (H69AR cells + 2 uM doxorubicin), the differential viability (reversal) was 14.1% (inactive). Besides, the inhibition in assay [5] was -6.58% (inactive); in assay [6] it was 1.29% (inactive).
Consider `CCOC(=O)CSc1nnc(NCC(=O)OC(C)C)c(=O)[nH]1`, for which the viability in assay [1] was 102% (inactive); in assay [2] it was 93.9% (inactive); in assay [3], 93.3% (inactive); in assay [4] (setting [7]), 91.4%; in assay [4] (setting [8]) it was 93.3%. For the same compound, the differential viability (reversal) in assay [4] (H69AR cells + 2 uM doxorubicin) was 1.93% (inactive). Besides, the inhibition was -1.56% (inactive) in assay [5] and -3.61% (inactive) in assay [6].
On to `Cc1ccccc1Nc1nc(N)nc(CSCc2c(C)noc2C)n1`, for which the viability in assay [1] was 88% (inactive); in assay [2] it was 101% (inactive); in assay [3], 96.4% (inactive); in assay [4] (setting [7]) it was 98.2%; in assay [4] (setting [8]), 96.4%. The differential viability (reversal) in assay [4] (H69AR cells + 2 uM doxorubicin) was -1.78% (inactive). Moreover, the inhibition in assay [5] is 3.51% (inactive); in assay [6] it was 3.09% (inactive).
As for `Cc1cc(Nc2ccccc2)n(-c2ccccc2)n1`, the viability is 123% (inactive) in assay [1]; 94.3% (inactive) in assay [2]; 101% (inactive) in assay [3]; 95.6% in assay [4] (setting [7]); 101% in assay [4] (setting [8]). Further, the differential viability (reversal) in assay [4] (H69AR cells + 2 uM doxorubicin) was 5.72% (inactive). For the same compound, the inhibition in assay [5] is -1.1% (inactive); in assay [6], -6.61% (inactive).
For `O=C(Nc1nc(-c2cccs2)cs1)c1cccc(S(=O)(=O)N2CCCCC2)c1`, the viability is 194% (inactive) in assay [1]; 67.2% (inactive) in assay [2]; 66.8% (inactive) in assay [3]; 72.2% in assay [4] (setting [7]); 66.8% in assay [4] (setting [8]). The differential viability (reversal) in assay [4] (H69AR cells + 2 uM doxorubicin) was -5.37% (inactive). The inhibition in assay [5] was 3.9% (inactive); in assay [6], 1.64% (inactive).
In the case of `N[C@@H](Cc1ccc(O)c(I)c1)C(=O)O`, the viability in assay [1] is 87% (inactive); in assay [2], 87.5% (inactive); in assay [3] it was 105% (inactive); in assay [4] (setting [7]) it was 89.3%; in assay [4] (setting [8]) it was 105%. The differential viability (reversal) in assay [4] (H69AR cells + 2 uM doxorubicin) was 15.7% (inactive). Moreover, the figures for the inhibition in assay [5] and in assay [6] were -4.81% (inactive) and -1.33% (inactive), respectively.
As for `O=C(O)CCC(=O)NC1CCCCC1NC(=O)CCC(=O)O` (stereo unspecified), the viability in assay [1] is 104% (inactive); in assay [2], 111% (inactive); in assay [3] it was 99% (inactive); in assay [4] (setting [7]), 91.6%; in assay [4] (setting [8]), 99%. The differential viability (reversal) in assay [4] (H69AR cells + 2 uM doxorubicin) is 7.37% (inactive). Also, the inhibition is -5.47% (inactive) in assay [5] and 0.73% (inactive) in assay [6].
For the compound `COc1ccc(C)cc1C(=O)CCC(=O)Nc1ccccc1N1CCOCC1`, the viability in assay [1] is 90% (inactive); in assay [2], 54% (inactive); in assay [3], 1.36% (active); in assay [4] (setting [7]), 2.85%; in assay [4] (setting [8]) it was 1.36%. For the same compound, in assay [4] (H69AR cells + 2 uM doxorubicin), the differential viability (reversal) was -1.5% (inactive). The inhibition in assay [5] was -6.27% (inactive); in assay [6] it was 1.31% (inactive).
Consider `CCCCc1nc(NCCN2CCOCC2)c(C#N)c2c1COC(C)(C)C2`, for which the viability in assay [1] is 76% (inactive); in assay [2] it was 94.1% (inactive); in assay [3], 91.6% (inactive); in assay [4] (setting [7]) it was 87.5%; in assay [4] (setting [8]), 91.6%. Besides, in assay [4] (H69AR cells + 2 uM doxorubicin), the differential viability (reversal) is 4.02% (inactive). Also, the inhibition was 5.48% (inactive) in assay [5] and 6.77% (inactive) in assay [6].
